Experiments:
[1] = biological target: Voltage-gated L-type calcium channel (Rattus norvegicus, UniProt P22002+Q02485+P27732); experiment: Affinity to bind dihydropyridine receptor (DHP receptor) by inhibiting the radioligand [3H]nitrendipine; type: protein assay
Outline: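 [3H]nitrendipine displacement, rat brain cortical membranes. Each compound first screened at 1000 nM; if inhibition exceeded 40%, a four- to seven-point curve with unlabeled compound was run. IC50 generally mean of two experiments, each in triplicate. ">1000 nM" means under 40% inhibition of control binding at 1000 nM.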

Oryctolagus cuniculus [2] = species: Oryctolagus cuniculus; experiment: Vasoconstrictor effect at a concentration of 10e-7 M in presence of nondepolarized isolated rings from rabbits.; type: functional
Oryctolagus cuniculus [3] = species: Oryctolagus cuniculus; experiment: Vasoconstrictor effect at a concentration of 10e-7 M in presence of partially depolarized isolated rings from rabbits.; type: functional
Oryctolagus cuniculus [4] = species: Oryctolagus cuniculus; experiment: Vasoconstrictor effect at a concentration of 10e-8 M in presence of nondepolarized isolated rings from rabbits.; type: functional
Oryctolagus cuniculus [5] = species: Oryctolagus cuniculus; experiment: Vasoconstrictor effect at a concentration of 10e-8 M in presence of partially depolarized isolated rings from rabbits.; type: functional
Oryctolagus cuniculus [6] = species: Oryctolagus cuniculus; experiment: Vasoconstrictor effect at a concentration of 10e-9 M in presence of partially depolarized isolated rings from rabbits.; type: functional
Oryctolagus cuniculus [7] = species: Oryctolagus cuniculus; experiment: Vasoconstrictor effect at a concentration of 10e-9 M in presence of nondepolarized isolated rings from rabbits.; type: functional
Oryctolagus cuniculus [8] = species: Oryctolagus cuniculus; experiment: Vasorelaxant effect at a concentration of 10e-4 M on rabbit aortic rings previously contracted with 1.0 uM Norepinephrine.; type: functional, Aorta; set-up: unit not given here
Outline: (§1)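 Rabbit aortic rings precontracted with 50 mM KCl or 1.0 μM norepinephrine, then exposed to increasing concentrations of test agent. Relaxation recorded at each concentration.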

Oryctolagus cuniculus [9] = species: Oryctolagus cuniculus; experiment: Vasorelaxant effect at a concentration of 10e-4 M on rabbit aortic rings previously contracted with 50 mM KCl.; type: functional, Aorta; set-up: unit not given here; outline: as §1
Oryctolagus cuniculus [10] = species: Oryctolagus cuniculus; experiment: Vasorelaxant effect at a concentration of 10e-5 M on rabbit aortic rings previously contracted with 1.0 uM Norepinephrine.; type: functional, Aorta; set-up: unit not given here; outline: as §1
Oryctolagus cuniculus [11] = species: Oryctolagus cuniculus; experiment: Vasorelaxant effect at a concentration of 10e-5 M on rabbit aortic rings previously contracted with 50 mM KCl.; type: functional, Aorta; set-up: unit not given here; outline: as §1
Oryctolagus cuniculus [12] = species: Oryctolagus cuniculus; experiment: Vasorelaxant effect at a concentration of 10e-6 M on rabbit aortic rings previously contracted with 1.0 uM Norepinephrine.; type: functional, Aorta; set-up: unit not given here; outline: as §1
Oryctolagus cuniculus [13] = species: Oryctolagus cuniculus; experiment: Vasorelaxant effect at a concentration of 10e-6 M on rabbit aortic rings previously contracted with 50 mM KCl.; type: functional, Aorta; set-up: unit not given here; outline: as §1
Oryctolagus cuniculus [14] = species: Oryctolagus cuniculus; experiment: Vasorelaxant effect at a concentration of 10e-7 M on rabbit aortic rings previously contracted with 1.0 uM Norepinephrine.; type: functional, Aorta; set-up: unit not given here; outline: as §1
Oryctolagus cuniculus [15] = species: Oryctolagus cuniculus; experiment: Vasorelaxant effect at a concentration of 10e-7 M on rabbit aortic rings previously contracted with 50 mM KCl.; type: functional, Aorta; set-up: unit not given here; outline: as §1
Oryctolagus cuniculus [16] = species: Oryctolagus cuniculus; experiment: Vasorelaxant effect at a concentration of 10e-8 M on rabbit aortic rings previously contracted with 1.0 uM Norepinephrine.; type: functional, Aorta; outline: as §1
Oryctolagus cuniculus [17] = species: Oryctolagus cuniculus; experiment: Vasorelaxant effect at a concentration of 10e-8 M on rabbit aortic rings previously contracted with 50 mM KCl.; type: functional, Aorta; outline: as §1
Oryctolagus cuniculus [18] = species: Oryctolagus cuniculus; experiment: Vasorelaxant effect at a concentration of 10e-9 M on rabbit aortic rings previously contracted with 1.0 uM Norepinephrine.; type: functional, Aorta; outline: as §1
Oryctolagus cuniculus [19] = species: Oryctolagus cuniculus; experiment: Vasorelaxant effect at a concentration of 10e-9 M on rabbit aortic rings previously contracted with 50 mM KCl.; type: functional, Aorta; outline: as §1
Oryctolagus cuniculus [20] = species: Oryctolagus cuniculus; experiment: Vasoconstrictor effect at a concentration of 10e-4 M in presence of nondepolarized isolated rings from rabbits.; type: functional
Oryctolagus cuniculus [21] = species: Oryctolagus cuniculus; experiment: Vasoconstrictor effect at a concentration of 10e-4 M in presence of partially depolarized isolated rings from rabbits.; type: functional
Oryctolagus cuniculus [22] = species: Oryctolagus cuniculus; experiment: Vasoconstrictor effect at a concentration of 10e-5 M in presence of nondepolarized isolated rings from rabbits.; type: functional
Oryctolagus cuniculus [23] = species: Oryctolagus cuniculus; experiment: Vasoconstrictor effect at a concentration of 10e-5 M in presence of partially depolarized isolated rings from rabbits.; type: functional
Oryctolagus cuniculus [24] = species: Oryctolagus cuniculus; experiment: Vasoconstrictor effect at a concentration of 10e-6 M in presence of partially depolarized isolated rings from rabbits.; type: functional
Rattus norvegicus [25] = species: Rattus norvegicus; experiment: Compound was tested for its effect on coronary vasodilator in isolated rat hearts.; type: functional
Outline: (§2)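 Coronary vasodilation and ventricular contractility measured in isolated Langendorff-perfused rat hearts. EC25 (concentration raising the parameter by 25%) given as mean ± SEM of four to six hearts.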

Rattus norvegicus [26] = species: Rattus norvegicus; experiment: Compound was tested for its effect on ventricular contractility in isolated rat hearts.; type: functional, Cardiac ventricle; outline: as §2
Rattus norvegicus [27] = species: Rattus norvegicus; experiment: Cardiovascular activity in isolated rat heart, concentration producing 25% increase in CF (cardiac flow).; type: functional
Outline: (§3)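 Isolated Langendorff-perfused rat heart. Coronary flow (CF), LV +dP/dtmax and heart rate recorded during exposure to test agent. Value is the concentration giving a 25% rise in CF or in LV +dP/dtmax, mean ± SE. At least two hearts per compound.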

Rattus norvegicus [28] = species: Rattus norvegicus; experiment: Cardiovascular activity in isolated rat heart, concentration producing 25% increase in LV + dP/dtmax.; type: functional; outline: as §3
Oryctolagus cuniculus [29] = species: Oryctolagus cuniculus; experiment: Vasoconstrictor effect at a concentration of 10e-5 M using nondepolarized isolated rings from rabbit.; type: functional
Oryctolagus cuniculus [30] = species: Oryctolagus cuniculus; experiment: Vasoconstrictor effect at a concentration of 10e-7 M using partially depolarized isolated rings from rabbit.; type: functional
Oryctolagus cuniculus [31] = species: Oryctolagus cuniculus; experiment: Vasoconstrictor effect at a concentration of 10e-8 M using nondepolarized isolated rings from rabbit.; type: functional
Oryctolagus cuniculus [32] = species: Oryctolagus cuniculus; experiment: Vasoconstrictor effect at a concentration of 10e-8 M using partially depolarized isolated rings from rabbit.; type: functional
Oryctolagus cuniculus [33] = species: Oryctolagus cuniculus; experiment: Vasoconstrictor effect at a concentration of 10e-5 M using partially depolarized isolated rings from rabbit.; type: functional
Oryctolagus cuniculus [34] = species: Oryctolagus cuniculus; experiment: Vasoconstrictor effect at a concentration of 10e-6 M using nondepolarized isolated rings from rabbit.; type: functional
Oryctolagus cuniculus [35] = species: Oryctolagus cuniculus; experiment: Vasoconstrictor effect at a concentration of 10e-6 M using partially depolarized isolated rings from rabbit.; type: functional
Oryctolagus cuniculus [36] = species: Oryctolagus cuniculus; experiment: Vasoconstrictor effect at a concentration of 10e-7 M using nondepolarized isolated rings from rabbit.; type: functional
Oryctolagus cuniculus [37] = species: Oryctolagus cuniculus; experiment: Vasoconstrictor effect at a concentration of 10e-9 M using nondepolarized isolated rings from rabbit.; type: functional
Oryctolagus cuniculus [38] = species: Oryctolagus cuniculus; experiment: Vasoconstrictor effect at a concentration of 10e-9 M using partially depolarized isolated rings from rabbit.; type: functional
Oryctolagus cuniculus [39] = species: Oryctolagus cuniculus; experiment: Vasoconstrictor effect at a concentration of 3 x 10e-8 M using nondepolarized isolated rings from rabbit.; type: functional
Oryctolagus cuniculus [40] = species: Oryctolagus cuniculus; experiment: Vasoconstrictor effect at a concentration of 3 x 10e-8 M using partially depolarized isolated rings from rabbit.; type: functional
Oryctolagus cuniculus [41] = species: Oryctolagus cuniculus; experiment: Vasoconstrictor effect at a concentration of 3 x 10e-9 M using nondepolarized isolated rings from rabbit.; type: functional
Oryctolagus cuniculus [42] = species: Oryctolagus cuniculus; experiment: Vasoconstrictor effect at a concentration of 3 x 10e-9 M using partially depolarized isolated rings from rabbit.; type: functional

With CCOC(=O)C1=C(CS(=O)(=O)c2ccncc2)NC(C)=C(C#N)C1c1ccccc1C(F)(F)F (stereo in doubt; 54) the IC50 [1] was 271 nM, the Vasoconstriction effect (Oryctolagus cuniculus [2]) was 0 and the Vasoconstriction effect (Oryctolagus cuniculus [3]) was 5. It also gave a Vasoconstriction effect (Oryctolagus cuniculus [4]) of 0, a Vasoconstriction effect (Oryctolagus cuniculus [5]) of 4.5 and a Vasoconstriction effect (Oryctolagus cuniculus [6]) of 3.3. It also gave a Vasoconstriction effect (Oryctolagus cuniculus [7]) of 0, a Vasorelaxant effect (Oryctolagus cuniculus [8]) of 4.2 and a Vasorelaxant effect (Oryctolagus cuniculus [9]) of 88.9. It also gave a Vasorelaxant effect (Oryctolagus cuniculus [10]) of 0.7, a Vasorelaxant effect (Oryctolagus cuniculus [11]) of 53.8 and a Vasorelaxant effect (Oryctolagus cuniculus [12]) of -2.3. It also gave a Vasorelaxant effect (Oryctolagus cuniculus [13]) of 6.2, a Vasorelaxant effect (Oryctolagus cuniculus [14]) of -1.8 and a Vasorelaxant effect (Oryctolagus cuniculus [15]) of -9.1. For the same molecule, the Vasorelaxant effect (Oryctolagus cuniculus [16]) was -1.4, the Vasorelaxant effect (Oryctolagus cuniculus [17]) was -8.6 and the Vasorelaxant effect (Oryctolagus cuniculus [18]) was -0.9. For the same molecule, the Vasorelaxant effect (Oryctolagus cuniculus [19]) was -4.8, the Vasoconstriction effect (Oryctolagus cuniculus [20]) was 0 and the Vasoconstriction effect (Oryctolagus cuniculus [21]) was 0. It also gave a Vasoconstriction effect (Oryctolagus cuniculus [22]) of 0, a Vasoconstriction effect (Oryctolagus cuniculus [23]) of 0 and a Vasoconstriction effect (Oryctolagus cuniculus [24]) of 2.4. For the same molecule, the EC25 (Rattus norvegicus [25]) was 284 nM, the EC25 (Rattus norvegicus [26]) was 535 nM and the EC25 (Rattus norvegicus [27]) was 290 nM. It also gave an EC25 (Rattus norvegicus [28]) of 470 nM.
NC[C@H](O)c1ccc(O)c(O)c1 [NOREPINEPHRINE] was tested, and the Vasoconstriction effect (Oryctolagus cuniculus [29]) was 151.3, the Vasoconstriction effect (Oryctolagus cuniculus [30]) was 84.4 and the Vasoconstriction effect (Oryctolagus cuniculus [31]) was 22.2. For the same molecule, the Vasoconstriction effect (Oryctolagus cuniculus [32]) was 46.2, the Vasoconstriction effect (Oryctolagus cuniculus [33]) was 137.2 and the Vasoconstriction effect (Oryctolagus cuniculus [34]) was 112.6. It also gave a Vasoconstriction effect (Oryctolagus cuniculus [35]) of 106.3, a Vasoconstriction effect (Oryctolagus cuniculus [36]) of 80.2 and a Vasoconstriction effect (Oryctolagus cuniculus [37]) of 0. For the same molecule, the Vasoconstriction effect (Oryctolagus cuniculus [38]) was 7.8, the Vasoconstriction effect (Oryctolagus cuniculus [39]) was 49.1 and the Vasoconstriction effect (Oryctolagus cuniculus [40]) was 63.4. For the same molecule, the Vasoconstriction effect (Oryctolagus cuniculus [41]) was 0 and the Vasoconstriction effect (Oryctolagus cuniculus [42]) was 18.2.

From ChEMBL document CHEMBL1125592, “Calcium channel blocking and positive inotropic activities of ethyl 5-cyano-1,4-dihydro-6-methyl-2-[(phenylsulfonyl)methyl]-4-aryl-3- pyridine-carboxylate and analogues. Synthesis and structure-activity relationships” (J Med Chem, 1991)
